This passage reports IC50, GI50 and Activity results from ChEMBL document CHEMBL1145824, “Simplified discodermolide analogues: synthesis and biological evaluation of 4-epi-7-dehydroxy-14,16-didemethyl-(+)-discodermolides as microtubule-stabilizing agents” (J Med Chem, 2003).

Structures are written as SMILES.

In one experiment the test system is A549. Briefly: Antiproliferative potency determined as inhibitory concentration against A549 cells. In kind it is functional, cell-based. The following applies: Homo sapiens. A digest of the protocol:
(§1)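 MTS growth-inhibition assay. Cells seeded at 500-2000/well, attached and grown 48 h, then given agent or vehicle (4% DMSO) for 72 h continuous exposure. A time-zero plate was read. Initial 5-fold dilution screen, then 2-fold dilutions (five concentrations) centred on the estimated GI50, in quadruplicate. Read-out A490 minus A630 with phenazine methanesulfonate as electron acceptor. Mean ± SD, N = 4 over 10 concentrations.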

The subject of another experiment is 2008. The experiment can be described thus: Inhibitory concentration against 2008 (ovarian) cells. In kind it is functional. The following applies: Homo sapiens. The method, boiled down:
(§2)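 Cells plated at 500-2000/well, allowed to attach and grow 48 h, then exposed continuously for 72 h to vehicle (4% DMSO) or agent. Initial screen at 5-fold dilutions; GI50 then set by a repeat screen of five 2-fold dilutions centred on the estimate, in quadruplicate. A time-zero plate was included. Cell number was read by MTS/phenazine methanesulfonate absorbance (490 minus 630 nm). Values are means ± SD, N=4.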

Experiment [1] is described as follows: Inhibitory concentration against […] (breast) cells. In kind it is functional. The following applies: Homo sapiens. The method, boiled down: as §2
The test system of another experiment is PC-3. Briefly: Inhibitory concentration against PC3 (prostate) cells. In kind it is functional. The settings on record: Homo sapiens. A digest of the protocol: as §2
Experiment [2] is described as follows: Percent competition for binding to preformed microtubules by 4 uM as against 2 uM of 3[H]paclitaxel. In kind it is functional. A digest of the protocol:
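Microtubules preformed from 2 µM bovine brain tubulin with 20 µM ddGTP in monosodium glutamate, 30 min at 37 °C. Then 2 µM [3H]paclitaxel plus 4 µM agent (final concentrations) was added for 30 min at 37 °C. Samples were centrifuged at 14000 rpm for 20 min at room temperature, and supernatant radioactivity was counted. Bound = total minus free, normalized to the no-inhibitor control.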

The subject of a further experiment is tubulin (Bos taurus). Briefly: Percent assembly of bovine brain tubulin induced by compound at 10 uM versus that caused by 10 uM paclitaxel.
The nature of experiment [3]: Antiproliferative potency determined as inhibitory concentration against MG63 cells. In kind it is functional, cell-based. The settings on record: Homo sapiens, MG-63. The method, boiled down: as §1

Consider `C=C/C=C\C(C)C(OC(N)=O)[C@@H](C)[C@H](O)C(C)C/C(C)=C\C(C)[C@@H](O)[C@@H](C)/C=C\C(C[C@@H]1OC(=O)[C@H](C)[C@@H](OC(C)=O)[C@H]1C)OC(C)=O` (stereo partly drawn), for which the IC50 (in general, the concentration that inhibits the measured activity by half) with A549 amounted to 0.8 nM.

With `CC(=O)O[C@H]1C(=O)[C@@]2(C)[C@H]([C@H](OC(=O)c3ccccc3)[C@]3(O)C[C@H](OC(=O)[C@H](O)[C@@H](NC(=O)c4ccccc4)c4ccccc4)C(C)=C1C3(C)C)[C@]1(OC(C)=O)CO[C@@H]1C[C@@H]2O` [PACLITAXEL], the results for the GI50 (with 2008; in experiment [1]; with PC-3) were 9.2 nM, 2.4 nM and 15 nM, respectively. In the experiment on A549, the half-inhibitory concentration (IC50) is 1.4 nM. Further, the results for the Activity (in experiment [2]; with tubulin (Bos taurus)) were 37% and 100%, respectively.

On to `C=C/C=C\C(C)C(OC(N)=O)[C@@H](C)[C@H](O)C(C)C/C(C)=C\C(C)[C@@H](O)[C@@H](C)/C=C\C(O)C[C@@H]1OC(=O)[C@H](C)[C@@H](OC(C)=O)[C@H]1C` (stereo partly drawn), for which the IC50 in the experiment with A549 was 3.8 nM.

Take `C=C/C=C\[C@H](C)[C@H](OC(N)=O)[C@@H](C)[C@H](O)CC/C=C\C(C)[C@@H](O)[C@@H](C)/C=C\CC[C@@H]1OC(=O)[C@H](C)[C@@H](OCOC)[C@@H]1C` (stereo partly drawn): the GI50 (in general, the concentration that inhibits growth by half) in the experiment with 2008 worked out at 650 nM; in experiment [1], 870 nM; in the experiment with PC-3, 1800 nM. Further, the Activity in experiment [2] amounted to 57%; with tubulin (Bos taurus), 27%.

In the experiment with A549, `C=C/C=C\C(C)C(OC(N)=O)[C@@H](C)[C@H](O)[C@@H](C)C/C(C)=C\C(C)[C@@H](O)[C@@H](C)/C=C\CC[C@@H]1OC(=O)C=C[C@H]1C` (stereo partly drawn) had a half-maximal inhibitory concentration (IC50) of 11.4 nM.

The compound `C=C/C=C\C(C)C(OC(N)=O)[C@@H](C)[C@H](O)CC/C(C)=C\C(C)[C@@H](O)[C@@H](C)/C=C\C(O)C[C@@H]1OC(=O)[C@H](C)[C@@H](O)[C@H]1C` (stereo partly drawn) showed an IC50 in experiment [3] of 10 nM.

For the compound `C=C/C=C\[C@H](C)[C@H](OC(N)=O)[C@@H](C)[C@H](O)[C@@H](C)C/C(C)=C\[C@H](C)[C@@H](O)[C@@H](C)/C=C\[C@@H](O)C[C@@H]1OC(=O)[C@H](C)[C@@H](O)[C@H]1C` [DISERMOLIDE], the GI50 in the experiment with 2008 was 1500 nM; in experiment [1], 2600 nM; in the experiment on PC-3, 3000 nM. The Activity in experiment [2] came out at 32%; in the experiment on tubulin (Bos taurus), 14%.

On to `COCO[C@H]1[C@@H](C)[C@H](CC/C=C\[C@H](C)[C@H](O)[C@@H](C)/C=C\CC[C@@H](O)[C@H](C)COC(N)=O)OC(=O)[C@@H]1C`, for which the GI50 with 2008 is above 50000 nM; in experiment [1], 30000 nM; in the experiment on PC-3, above 50000 nM. Moreover, the Activity is 13% in experiment [2] and below 5% in the experiment on tubulin (Bos taurus).

As to `C=C/C=C\C(C)C(OC(N)=O)[C@@H](C)[C@H](O)C(C)C/C(C)=C\C(C)[C@@H](OC(C)=O)[C@@H](C)/C=C\C(O)C[C@@H]1OC(=O)[C@H](C)[C@@H](OC(C)=O)[C@H]1C` (stereo partly drawn), the IC50 with A549 was found to be 164 nM.

In the experiment with A549, `C=C/C=C\C(C)C(OC(N)=O)[C@@H](C)[C@H](O)[C@@H](C)C/C=C/C(C)[C@@H](O)[C@@H](C)/C=C\C(O)C[C@@H]1OC(=O)C(C)[C@@H](O)[C@H]1C` (stereo partly drawn) gave a 50% inhibitory concentration (IC50) of 485 nM.

Consider `C=C/C=C\C(C)C(OC(N)=O)[C@@H](C)[C@H](O)[C@@H](C)C/C(C)=C\C(C)[C@@H](O)[C@@H](C)/C=C\C(O)C[C@@H]1OC(=O)[C@H](C)[C@@H](O)[C@H]1C` (stereo partly drawn), for which the GI50 in the experiment on 2008 came to 72 nM; in experiment [1], 16 nM; with PC-3, 67 nM. Further, the IC50 in the experiment on A549 was found to be 3.8 nM; in experiment [3], 6 nM. Moreover, the Activity was 64% in experiment [2] and above 100% in the experiment with tubulin (Bos taurus).

For `CCCCCC(C)(C)[C@H](OC(N)=O)[C@@H](C)[C@H](O)CC/C=C\C(C)[C@@H](O)[C@@H](C)/C=C\CC[C@@H]1O[C@@H](OC)[C@H](C)[C@@H](OCOC)[C@@H]1C` (stereo partly drawn), the GI50 amounted to 42000 nM in the experiment on 2008, 23000 nM in experiment [1] and 38000 nM with PC-3. Moreover, the Activity in experiment [2] was 15%; in the experiment with tubulin (Bos taurus) it was 9%.

In the case of `C=C/C=C\C(C)C(OC(N)=O)[C@@H](C)[C@H](O)[C@@H](C)C/C=C\C(C)[C@@H](O)[C@@H](C)/C=C\C(O)C[C@@H]1OC(=O)C(C)[C@@H](O)[C@H]1C` (stereo partly drawn), it took 7.8 nM to reach half-maximal inhibition with A549 (IC50).

As for `CCCCCC[C@H](OC(N)=O)[C@@H](C)[C@H](O)CC/C=C\C(C)[C@@H](O)[C@@H](C)/C=C\CC[C@@H]1O[C@@H](OC)[C@H](C)[C@@H](OCOC)[C@@H]1C` (stereo partly drawn), the GI50 in the experiment with 2008 was 29000 nM; in experiment [1], 24000 nM; in the experiment on PC-3, above 50000 nM. In addition, the Activity in experiment [2] was found to be 9%; in the experiment with tubulin (Bos taurus) it was 6%.

Turning to `C=C/C=C\C(C)C(OC(N)=O)[C@@H](C)[C@H](O)C(C)C/C(C)=C\C(C)[C@@H](O)[C@@H](C)/C=C\C(C[C@@H]1OC(=O)[C@H](C)[C@@H](O)[C@H]1C)OC(C)=O` (stereo partly drawn), it took 0.8 nM to reach half-maximal inhibition in the experiment with A549 (IC50).

`C=C/C=C\C(C)C(OC(N)=O)[C@@H](C)[C@H](O)[C@@H](C)C/C(C)=C\C(C)[C@@H](O)[C@@H](C)/C=C\C(O)C[C@@H]1OC(=O)C(C)=C[C@H]1C` (stereo partly drawn) showed a 50% inhibitory concentration (IC50) in the experiment with A549 of 1.8 nM.

Take `C=C/C=C\[C@H](C)[C@H](OC(N)=O)[C@@H](C)[C@H](O)CC/C=C\C(C)[C@@H](O)[C@@H](C)/C=C\CC[C@@H]1O[C@@H](OC)[C@H](C)[C@@H](OCOC)[C@@H]1C` (stereo partly drawn): the GI50 in the experiment with 2008 was 4700 nM; in experiment [1], 3400 nM; in the experiment with PC-3, 15000 nM. For the same compound, the Activity in experiment [2] stood at 19%; in the experiment with tubulin (Bos taurus), 11%.

Regarding `C=C/C=C\[C@H](C)[C@H](OC(N)=O)[C@@H](C)[C@H](O)CC/C=C\C(C)[C@@H](O)[C@@H](C)/C=C\CC[C@@H]1OC(=O)[C@H](C)[C@@H](O)[C@@H]1C` (stereo partly drawn), the GI50 in the experiment on 2008 turned out to be 5200 nM; in experiment [1] it was 2100 nM; with PC-3, 7500 nM. The Activity in experiment [2] turned out to be 21%; in the experiment on tubulin (Bos taurus), 11%.

The compound `C=C/C=C\C(C)C(OC(N)=O)[C@@H](C)[C@H](OC(C)=O)C(C)C/C(C)=C\C(C)[C@@H](O)[C@@H](C)/C=C\C(O)C[C@@H]1OC(=O)[C@H](C)[C@@H](OC(C)=O)[C@H]1C` (stereo partly drawn) had an IC50 in the experiment with A549 of 524 nM.
